Calls of active or inactive are those of the source.
Experiments:
Type in all cases: functional, organism-based
[1] = tested on: Mus musculus; test: Immuno-adjuvant activity in BALB/c mouse assessed as increase in IL-21 expressing CD4+ effector T cells in spleen at 100 ug, sc administered on day 0, 14 and 28 and measured at week 6 post immunization by flow cytometry analysis; details: T-cell, dose 100.0 µg, time 6.0 weeks
How it was run: (§1)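 Female BALB/c mice (8–10 wk, six per group) given OVA 20 μg s.c. with adjuvant on days 0, 14, 28; spleens taken at week 6. Splenocytes stained with viability dye, Fc-blocked, surface-stained 30 min. For intracellular cytokines, cells stimulated 5 h with leukocyte activation cocktail plus GolgiPlug, then fixed/permeabilized. IL-21 detected with IL-21R Fc chimera. All steps at 4 °C. Read as MFI, mean ± SEM.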

[2] = tested on: Splenocyte; test: Immuno-adjuvant activity in BALB/c mouse Splenocyte assessed as increase in CD8+ T cells at 100 ug, sc administered on day 0, 14 and 28 and measured at week 6 post immunization by flow cytometry analysis; details: dose 100.0 µg, time 6.0 weeks; how it was run: as §1
[3] = tested on: Mus musculus; test: Immuno-adjuvant activity in BALB/c mouse assessed as increase in anti-OVA IgG antibody in serum at 50 ug, sc administered on day 0, 14 and 28 and measured at 2, 4 and 6 weeks in presence of chicken egg ovalbumin by ELISA; details: dose 50.0 µg, time 2-6 weeks
How it was run: (§2)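 Female BALB/c mice (8–10 wk, six per group) immunized s.c. with OVA 20 μg ± adjuvant on days 0, 14, 28. Tail-vein serum taken before each dose and 2 wk after the last. ELISA on OVA-coated (0.1 μg/mL) plates in borate saline pH 8.2. Twofold serum dilutions in duplicate, overnight at 4 °C. HRP anti-mouse IgG/subclass applied 4 h, OPD substrate, read at 490 nm. Concentrations from reference-serum standard curves (4-parameter fit).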

[4] = tested on: Mus musculus; test: Immuno-adjuvant activity in BALB/c mouse assessed as increase in anti-OVA Ig2a antibody in serum at 100 ug, sc administered on day 0, 14 and 28 and measured at 4 and 6 weeks in presence of chicken egg ovalbumin by ELISA; details: dose 100.0 µg, time 4-6 weeks; how it was run: as §2
[5] = tested on: Mus musculus; test: Immuno-adjuvant activity in BALB/c mouse assessed as increase in CD19+ B cells in spleen at 100 ug, sc administered on day 0, 14 and 28 and measured at week 6 post immunization by flow cytometry analysis; details: dose 100.0 µg, time 6.0 weeks
How it was run: (§3)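 Female BALB/c mice (8–10 wk, six per group), OVA 20 μg s.c. plus adjuvant on days 0, 14, 28; spleens collected week 6. Single-cell splenocyte suspensions stained and analysed by flow cytometry. TFH gated PD-1+Bcl6+Foxp3−CD4+CD3+, TFR PD-1+Bcl6+Foxp3+CD4+CD3+, dark zone GC B cells CXCR4hiCD86loFas+GL-7+CD19+. Steps at 4 °C. Mean ± SEM; unpaired t tests.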

[6] = tested on: Mus musculus; test: Immuno-adjuvant activity in BALB/c mouse assessed as increase in dark zone B cells at 100 ug, sc administered on day 0, 14 and 28 and measured at week 6 post immunization by flow cytometry analysis; details: dose 100.0 µg, time 6.0 weeks; how it was run: as §3
[7] = tested on: Mus musculus; test: Immuno-adjuvant activity in BALB/c mouse assessed as reduction in TFR cells in spleen at 100 ug, sc administered on day 0, 14 and 28 and measured at week 6 post immunization by flow cytometry analysis; details: dose 100.0 µg, time 6.0 weeks; how it was run: as §3
[8] = tested on: Mus musculus; test: Immuno-adjuvant activity in BALB/c mouse assessed as increase in anti-OVA IgG1 antibody in serum at 100 ug, sc administered on day 0, 14 and 28 and measured at 4 weeks in presence of chicken egg ovalbumin by ELISA; details: dose 100.0 µg; how it was run: as §2
[9] = tested on: Splenocyte; test: Immuno-adjuvant activity in BALB/c mouse Splenocyte assessed as increase in CD4+ T cells at 100 ug, sc administered on day 0, 14 and 28 and measured at week 6 post immunization by flow cytometry analysis; details: dose 100.0 µg, time 6.0 weeks; how it was run: as §1
[10] = tested on: Mus musculus; test: Immuno-adjuvant activity in BALB/c mouse assessed as increase in ratio of TFH to TFR cells at 100 ug, sc administered on day 0, 14 and 28 and measured at week 6 post immunization by flow cytometry analysis; details: dose 100.0 µg, time 6.0 weeks; how it was run: as §3
[11] = tested on: Mus musculus; test: Immuno-adjuvant activity in BALB/c mouse Splenocyte assessed as increase in CD4+ surface expression of PD-1 at 50 ug, sc administered on day 0, 14 and 28 and measured at week 6 post immunization by flow cytometry analysis; details: dose 50.0 µg, time 6.0 weeks; how it was run: as §1
[12] = tested on: Mus musculus; test: Immuno-adjuvant activity in BALB/c mouse assessed as increase in follicular helper T cells in spleen at 100 ug, sc administered on day 0, 14 and 28 and measured at week 6 post immunization by flow cytometry analysis; details: T-cell, dose 100.0 µg, time 6.0 weeks; how it was run: as §3
[13] = tested on: Mus musculus; test: Immuno-adjuvant activity in BALB/c mouse assessed as increase in IL-4 expressing CD4+ effector T cells in spleen at 100 ug, sc administered on day 0, 14 and 28 and measured at week 6 post immunization by flow cytometry analysis; details: T-cell, dose 100.0 µg, time 6.0 weeks; how it was run: as §1

Measured: Activity

C[C@@H]1O[C@@H](O[C@H]2[C@H](O)[C@@H](C(=O)NCCCCCCCCCCC(=O)OCc3ccccc3)O[C@@H](O[C@H]3CC[C@]4(C)[C@H]5CC=C6[C@@H]7CC(C)(C)CC[C@]7(C(=O)O[C@@H]7O[C@H](C)[C@H](O)[C@H](O)[C@H]7O[C@@H]7O[C@@H](C)[C@H](O[C@@H]8OC[C@@H](O)[C@H](O)[C@H]8O)[C@@H](O[C@@H]8O[C@H](CO)[C@@H](O)[C@H](O[C@@H]9OC[C@@H](O)[C@H](O)[C@H]9O)[C@H]8O)[C@H]7O)[C@H](O)C[C@@]6(C)[C@]5(C)CC[C@H]4[C@]3(C)C=O)[C@@H]2O[C@@H]2O[C@H](CO)[C@H](O)[C@H](O)[C@H]2O)[C@H](O)[C@H](O)[C@H]1O
active: all assays above
